NR2E3 ag-1 – NR2E3 (human) agonism; GST-NR2E3/biotin-RetCOR TR-FRET, 1536-well; inhibition of corepressor binding, % at 4.78 µM; 320,000 compounds, 0.12% hits;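 active = percent inhibition above the cutoff of mean plus 3 SD of all tested compounds, set per screening campaign, cut at about 20% in these data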;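 also: 0% = DMSO wells and 100% = biotin wells as full block of FRET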
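system = GST-tagged NR2E3 plus biotinylated RetCOR corepressor | input = 1.35 nM GST-NR2E3 | also added = 7 nM biotin-RetCOR | schedule = 5 h incubation at 4 °C | measured by = TR-FRET with europium anti-GST and streptavidin-D2, 340 nm excitation | read-out = percent loss of FRET ratio relative to control wells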
NR2E3 ag-2 – activates human NR2E3 receptor | 360,000 compounds, 0.35% hits | inhibition of corepressor binding, % at 3.98 µM | CHO-S Gal4-NCOR/VP16-NR2E3 two-hybrid, luciferase | Q9Y5X4;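 active = inhibition above the mean of all tested compounds plus 3 SD, cut at about 70% in these data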;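 also: 0% = DMSO with NR2E3 transfected cells and 100% = cells lacking NR2E3 construct; higher means lower luciferase signal from less NR2E3 corepressor binding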
PG9 binder – small molecules binding HIV-1 gp120 antibody PG9; 360,000 compounds, 0.43% hits; AID 624416; inhibition, % at 6.7 µM; TR-FRET gp120-PG9 antibody binding; in the data active = inhibition above about 8.5%
Rev-erbA mod – Rev-erb alpha (human) modulation; P20393; Rev-erbα–FITC-DNA binding, fluorescence polarization, 90 min; activity, % at 10 µM; 370,000 compounds, 0.79% hits;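 active = activity above about 14%, limit read from the data; passing the limit was not always enough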;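 also: 0% = DMSO wells with 35 nM protein and 100% = DMSO wells with 750 nM protein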
PKA-R2B activ – PKA-R2B complex activation. PKA-R2B holoenzyme dissociation, Cy5-IP20 fluorescence polarization; R2B truncated from residue 108, S112A mutant; 0% DMSO only, 100% 113 µM cGMP. activation, % at 11.4 µM. 340,000 compounds, 0.079% hits. AID 504700;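 active = activation above a cutoff set at the mean over all compounds plus 3 SD, cut at about 18% in these data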;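 also: higher means more holoenzyme dissociation and a rise in polarization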
Target sequence (P31323 whole entry, looked up, other chains not shown, the tested form may be a part): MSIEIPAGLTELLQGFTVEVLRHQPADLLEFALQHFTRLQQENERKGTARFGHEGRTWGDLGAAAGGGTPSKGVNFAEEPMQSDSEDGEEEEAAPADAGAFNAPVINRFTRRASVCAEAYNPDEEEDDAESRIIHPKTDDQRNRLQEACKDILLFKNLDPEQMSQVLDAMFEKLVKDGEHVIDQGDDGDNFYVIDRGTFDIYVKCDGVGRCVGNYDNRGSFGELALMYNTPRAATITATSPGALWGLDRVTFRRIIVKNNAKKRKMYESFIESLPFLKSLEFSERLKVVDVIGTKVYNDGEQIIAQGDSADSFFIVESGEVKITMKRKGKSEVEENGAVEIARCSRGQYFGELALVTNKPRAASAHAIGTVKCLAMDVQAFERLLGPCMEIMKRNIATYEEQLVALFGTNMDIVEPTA
PKA-R1A act – activates the PKA-R1A holoenzyme complex; PKA-R1A dissociation, Cy5-IP20 fluorescence polarization; scaled: DMSO 0%, 113 µM cGMP 100%; 340,000 compounds, 0.083% hits; AID 504707; P00514+P68181; activation, % at 11.4 µM;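 active = percent activation above the mean of all tested compounds plus 3 SD, cut at about 19% in these data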;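 also: higher means more PKAc released from R1A so a rise in polarization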
PG9 binder conf – confirmation of small molecules binding HIV-1 gp120 antibody PG9. shares compounds with PG9 binder. TR-FRET PG9 antibody binding, biochemical. AID 651571. inhibition, % at 6.7 µM. 1,500 compounds, 90% hits; in the data active = inhibition above about 9%
PGV04 counter – PGV04 control antibody binding, counter-screen; TR-FRET PGV04 antibody-gp120 binding, biochemical; 1,500 compounds, 95% hits; inhibition, % at 6.7 µM; AID 651604; shares compounds with PG9 binder; in the data active = inhibition above about 9.5%
PG9 bind DR – PG9 antibody binding, dose response. shares compounds with PG9 binder. TR-FRET PG9 antibody-gp120 binding inhibition. IC50, µM. 95 tested, under 10 active. AID 651848; in the data active = IC50 below about 10 µM
PGV04 DR counter – counter-screen for PG9 binders: binding to control antibody PGV04 | shares compounds with PG9 binder | TR-FRET binding to control antibody PGV04 | IC50, µM | 95 compounds, 20% hits | AID 651937
PG126 DR counter – PG126 binding, dose response counter-screen. shares compounds with PG9 binder. TR-FRET binding to antibody PG126, counterscreen. IC50, µM. 95 compounds, 20% hits. AID 651939
An asterisk follows results filed as active; i = inactive; / = no result given. Rows were chosen to be rich in hits. Some 1.6% of all compounds tested hit in one or more screens of this group. Rule as the data show it, unless noted: active = IC50 below about 9 µM; inactive = the rest.

SMILES	NR2E3 ag-1	NR2E3 ag-2	PG9 binder	Rev-erbA mod	PKA-R2B activ	PKA-R1A act	PG9 binder conf	PGV04 counter	others
COc1cc(C2/C(=C(\O)c3ccc4c(c3)OCCO4)C(=O)C(=O)N2Cc2ccccc2)ccc1O (configuration not stated)	0	-13	-1	0	-9	-1	/	/
CN1C(CCl)Nc2cc(Cl)c(S(N)(=O)=O)cc2S1(=O)=O (configuration not stated)	/	7	1	-4	-4	-2	/	/
O=C(c1cc(COc2ccc(-n3cncn3)cc2)on1)N1CCCC1	1	-11	0	0	0	-2	/	/
CC(=O)N1c2cc(S(=O)(=O)N3CCN(c4ccccc4F)CC3)c(Br)cc2CC1C (configuration not stated)	/	/	/	1	/	/	/	/
COC(=O)[C@]12C[C@H](CC(=O)N3CCCCC3)C(=O)N(Cc3cccc4ccccc34)C1=C[C@H](C1CCCC1)O[C@@H]2C	/	/	/	-5	/	/	/	/
COC(=O)c1nn(-c2ccc(C)cc2)c2nnc(Cc3ccccc3)c(=O)n12	-2	-17	23*	-4	-6	11	19*	28*
COc1ccc(Nc2nc3cc(C)ccc3cc2C#N)cc1	4	-17	11*	12	-11	-8	10*	15*
COc1ccc2c(C)cc(SCC(=O)NC3CCCC3)nc2c1	/	7	11*	5	4	2	15*	29*
Cc1ccc(C(=O)O/N=C(\N)c2ccccn2)cc1	1	-75	0	3	9	9	/	/
COc1ccc(-c2csc(-n3ncc(C(=O)O)c3C(F)(F)F)n2)cc1	8	-105	16*	-1	-6	-1	22*	36*
COCCN(CCOC)C(=O)c1c[nH]c2ccc(S(=O)(=O)N(C)c3ccc(F)cc3)cc2c1=O	3	-18	9.6*	5	8	0	11*	12*
O=C(Nc1nc(-c2cccs2)c(-c2ccccc2)s1)c1ccco1	-2	-10	-1	1	1	1	/	/
O=C(c1cc(COc2ccc3ncccc3c2)on1)N1CCCC(O)C1 (configuration not stated)	2	5	1	-3	8	-5	/	/
O=C(O)c1ccccc1CSc1nnc2c(n1)[nH]c1ccccc12	8	-28	11*	3	-5	-2	21*	24*
NS(=O)(=O)c1ccc(CCNC(=O)c2ccc(-c3ccccc3)cc2)cc1	0	0	12*	-2	12	7	21*	14*	PG9 bind DR=>67;PGV04 DR counter=>67;PG126 DR counter=>67
COc1ccc(-n2c(Cc3cccs3)nnc2SCC(=O)Nc2cccc3ccccc23)cc1	/	/	/	-1	/	/	/	/
O=C(NCc1ccccc1)C1=C[C@H](c2ccc3c(c2)OCO3)C[C@H](OCc2ccc(CO)cc2)O1	1	-12	0	-1	-7	-4	/	/
COc1ccc(-c2cc(-c3ccccc3)nc3ncnn23)cc1	6	-16	-1	-1	-5	-5	/	/
O=C(CNC(=O)c1ccc(Br)cc1)c1ccc(Br)cc1	5	-30	11*	-4	-3	2	18*	26*
C=CCN1[C@H](C#N)[C@@H](c2ccc(C#Cc3cccc(OC)c3)cc2)[C@H]1CO	/	/	/	-2	/	/	/	/
COC(=O)[C@]12C[C@H](CC(=O)N3CCOCC3)C(=O)N(Cc3ccccc3)C1=C[C@H](C(C)(C)C)O[C@@H]2C	/	/	-1	-5	/	/	/	/
COc1ccc(-c2ccc(NC(=O)c3ccc(Br)o3)cc2)nn1	-23	1	14*	1	0	-13	13*	24*
Fc1cccc(Cn2ccc3ccc(-c4ccc5ccn(Cc6ccccc6)c5c4)cc32)c1	/	/	/	0	/	/	/	/
CCCCOc1ccc(NC(=O)CN2CCN(CC)CC2)cc1	/	-11	1	4	-8	-6	/	/
O=C(COC(=O)c1ccccc1O)NNC(=O)c1ccc(Br)cc1	/	-3	9.5*	10	-7	-3	14*	25*
SMILES	NR2E3 ag-1	NR2E3 ag-2	PG9 binder	Rev-erbA mod	PKA-R2B activ	PKA-R1A act	PG9 binder conf	PGV04 counter	others
O=C(CSc1nc2ccccc2c(=O)n1-c1ccc(Cl)cc1)NNC(=S)Nc1ccccc1	/	/	/	2	/	/	/	/
CC(=O)c1sc(NC(=O)C(C)C)nc1C	-1	-14	48*	-2	7	-3	46*	64*
O=C(Nc1ccc(F)cc1Cl)c1ccc2c(=O)n3c(nc2c1)CCCCC3	2	16	29*	19	8	-7	30*	9.7*	PG9 bind DR=>67;PGV04 DR counter=i;PG126 DR counter=i
CC(C)(C)c1ccc(-c2nnc(SCC(=O)Nc3cccc4ccccc34)n2Cc2ccco2)cc1	/	/	/	-1	/	/	/	/
O=C(CCCn1c(SCC(=O)NCC2CCCO2)nc2ccccc2c1=O)NCc1ccccc1 (configuration not stated)	-1	-15	1	1	13	0	/	/
CC(C(=O)NCc1ccco1)n1nc(-c2ccccc2)c2cc(Cl)ccc21 (configuration not stated)	1	-16	9.9*	12	1	-2	14*	22*
Cc1cc(OCC(=O)NCCc2ccc(Cl)cc2)c2c(C)cc(=O)oc2c1	1	20	-1	-2	-7	1	/	/
C[C@]12C=CC(=O)C=C1CCC1C2[C@@H](O)C[C@@]2(C)C1CC[C@]2(O)C(=O)CO (some centres not stated)	/	/	/	-5	/	/	/	/

Bioassay records from PubChem BioAssay.
